Assay outcomes: PubChem BioAssay, several laboratories
Only some compounds are listed: those with a hit (about 2.2% of all), similar ones and a draw of the others.
PolyA inh = polyadenylation inhibitors in yeast reporter cells, primary screen, luminescence, S. cerevisiae. S. cerevisiae SKY197-pL101 polyadenylation reporter, beta-gal luminescence; efflux-impaired pdr1/pdr3 knockout yeast; score 100 = 6 SD above DMSO. activity score, % at 12 µM. 300,000 tested, 0.02% active. AID 1875, 2009;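 active = lowest replicate activity score at least 50, where 100 means six control SD above control mean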;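 also: yeast exposed to compound for 9 h at 30 °C; higher score means more reporter readthrough which indicates perturbed polyadenylation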
HDAC3 inhib = HDAC3 deacetylase inhibitors, primary screen, biochemical, fluorescence, cell-free homogeneous; AID 2718, 2010; recombinant HDAC3, fluorogenic peptide/trypsin coupled; 320,000 tested, 0.15% active; inhibition, % at 8.3 µM; in the data active = inhibition above about 26%, passing the limit was not always enough
Target sequence (O15379 whole entry, looked up): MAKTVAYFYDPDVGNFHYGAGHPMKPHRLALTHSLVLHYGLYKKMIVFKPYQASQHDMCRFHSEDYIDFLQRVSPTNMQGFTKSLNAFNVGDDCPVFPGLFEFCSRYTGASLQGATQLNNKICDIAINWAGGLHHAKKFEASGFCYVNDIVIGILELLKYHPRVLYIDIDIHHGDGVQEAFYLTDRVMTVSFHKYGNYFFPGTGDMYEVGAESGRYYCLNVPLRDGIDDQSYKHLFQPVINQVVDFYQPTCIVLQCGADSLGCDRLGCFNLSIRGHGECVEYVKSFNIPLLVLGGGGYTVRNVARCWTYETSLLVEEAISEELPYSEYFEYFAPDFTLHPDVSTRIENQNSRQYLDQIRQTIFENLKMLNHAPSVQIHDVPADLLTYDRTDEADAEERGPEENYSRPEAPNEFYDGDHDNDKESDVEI
T cruzi inh = inhibitors of intracellular T. cruzi growth, primary screen, luminescence, NIH3T3 host cells | inhibition, % (test concentration not listed) | 300,000 tested, 1.4% active | T. cruzi beta-gal in NIH3T3, 90 h | AID 1885, 2009;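 active = mean inhibition across valid replicates above about 55%, limit read from the data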;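 also: signal also drops with host cell toxicity which is not excluded here; 0% = plate median of DMSO wells and 100% = zero luminescence signal; higher percent means less beta-gal luminescence so fewer parasites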
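System: Mouse NIH/3T3 fibroblasts infected with β-gal-expressing T. cruzi Tulahuen C4 | Quantity: NIH/3T3 cells, 5,000 per well | Reagent: 5000 reporter trypomastigotes per well | Dosing: Compound pinned at 50 nL/well, DMSO | Schedule: 3 h host attachment, then at least 90 h co-culture | Detection: GalScreen luminescence, 60 min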
AI-2 QS mod = Vibrio harveyi AI-2 quorum sensing modulators, primary screen, JMH597 strain, luminescence/OD600 ratio; 300,000 tested, 0.4% active; activity change, % at 7.5 µM; AID 2094, 2009; Vibrio harveyi JMH597 AI-2 luminescence/OD600 ratio, 9 h; hits give low values; strain lacks LuxN and CqsS sensors; 0 = neutral-control median; in the data active = activity change below about -75%, passing the limit was not always enough;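 also: luminescence divided by OD600 gain over 9 h not by final OD600 alone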
Efflux pump mplx = inhibitors of Candida efflux pumps in yeast, primary screen, S. cerevisiae, Nile Red, multiplex | S. cerevisiae Candida pump triplex | inhibition, % at 10 µM | 330,000 tested, 0.44% active | AID 485275, 2010;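 active = plate passing quality check with inhibition over a set limit, or well fluorescence over plate mean plus 4 SD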;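 also: Nile Red retained in pooled yeast measured as flow cytometry median fluorescence; 0% = buffer negative control and 100% = Enniatin B positive control; higher means more Nile Red kept so more efflux inhibition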
* marks the source's active call; other numbers are inactive results; . = no result given.

SMILES | PolyA inh | HDAC3 inhib | T cruzi inh | AI-2 QS mod | Efflux pump mplx
COc1ccc(CCNCc2ccc(OCC(=O)N3CCCCC3)c(OC)c2)cc1OC | -3 | -2 | 57* | 18 | 0
COc1cc(/C=C2\SC(=S)N(NS(=O)(=O)c3ccccc3)C2=O)ccc1O | 85* | . | 1 | 57 | 0
Cc1ccc2nc(-c3ccncc3)cc(C(=O)N3CCOCC3)c2c1 | 21 | -8 | 4 | 31 | 0
O=C(CCNC(=O)c1ccccc1)Nc1ccc(Cl)c(S(=O)(=O)N2CCCCC2)c1 | . | 5 | . | . | 0
Cc1ccc(N/N=C2\CS(=O)(=O)N(C)c3ccsc32)cc1 | -32 | 13 | 64* | 25 | 0
Cc1ccc(C(=O)N/N=C\c2ccc(-c3ccc([N+](=O)[O-])cc3)o2)cn1 | -7 | 1 | 11 | 28 | 0
O=C(CC(Nc1ccc(F)cc1)C(=O)OCC(=O)c1cccs1)c1ccccc1 (stereo not drawn) | -6 | 7 | -19 | 15 | 0
Cc1ccc(-c2ccc(/C=C(\C#N)C(=O)Nc3cc(C)nn3-c3ccccc3)o2)cc1 | -21 | 1 | 16 | 17 | 1.5*
Cc1ccc(Cl)cc1N1CCN(CC(=O)Nc2ccc(CN3CCCCC3)cc2)CC1 | -8 | 2 | 55* | 19 | 0
Cc1nn(C(C)C(=O)NC2CCCCCC2)c(=O)c2nn(-c3ccccc3)c(C)c12 (stereo not drawn) | 14 | -2 | -15 | 20 | 0
Cc1ccc(S(=O)(=O)N(CC(=O)Nc2cccc(N(C)S(C)(=O)=O)c2)c2ccc(Cl)c(Cl)c2)cc1 | 3 | -4 | 70* | 28 | 0
O=C1CC(Sc2nnnn2C2CCCCC2)C(=O)N1c1ccccc1 (stereo not drawn) | -12 | -6 | 33 | 11 | 0
COc1ccccc1OC(C)C(=O)N(Cc1ccco1)C1CCS(=O)(=O)C1 (stereo not drawn) | 7 | . | -3 | 30 | 0
Cc1cc(C(=O)N/N=C/c2ccc([N+](=O)[O-])s2)c2ccccc2n1 | 25 | 0 | 61* | 28 | 0
COc1ccccc1C(=O)NCCNc1ccc([N+](=O)[O-])cc1Cl | 12 | 2 | -11 | 30 | 0
O=C(c1nnsc1S(=O)(=O)c1ccc(Cl)cc1)N1CCOCC1 | 20 | . | 18 | -3 | .
Oc1c(Br)cc(Br)cc1/C=N/Nc1ccc(Cl)nn1 | 3 | -4 | 55* | 14 | -3
CCOC(=O)C1CCN(c2c(Nc3ccc(C)c(C)c3)c(=O)c2=O)CC1 | 6 | 3 | 4 | 32 | 0
O=C(CNC(=S)N(Cc1ccccc1)Cc1cccs1)NCc1ccc(F)cc1 | -11 | . | -4 | 11 | .
CC(=O)Nc1ccc(SC[C@H](Cc2ccccc2)N2CC[C@@H](C(C)(C)C)CCC2=O)cc1 | . | 0 | . | . | 0
CCN(C(=O)CSc1cc(C)c2cccc(C)c2n1)C1CCS(=O)(=O)C1 (stereo not drawn) | -10 | 1 | -9 | 26 | 0
CCC1(c2ccccc2)NC(=O)N(CC(=O)N(CC(=O)Nc2ccccc2C(F)(F)F)Cc2ccco2)C1=O (stereo not drawn) | 13 | 1 | -13 | 8 | 0
CCOC(=O)c1c(C)[nH]c(C)c1C(=O)CSc1nc2ccccc2c(=O)n1-c1ccc(C)cc1 | 11 | 31* | 31 | 21 | 0
O=C(O)C[C@H](O)C[C@H](O)/C=C/c1c(C2CC2)nc2ccccc2c1-c1ccc(F)cc1 | -6 | . | 2 | 24 | .
CN1CCN(C(CNC(=O)C(=O)Nc2ccc3c(c2)OCCO3)c2ccc(F)cc2)CC1 (stereo not drawn) | 4 | 5 | 62* | 15 | 0
Cc1cc(C)c2nc(N(CCCN(C)C)C(=O)c3ccc(S(=O)(=O)N4CC(C)OC(C)C4)cc3)sc2c1 (stereo not drawn) | 2 | 3 | 59* | 15 | 0
CCCN(CCC)c1nc(-c2ccccn2)nc2ccccc12 | -24 | 2 | 58* | 55 | 0
O=[N+]([O-])c1cccc(S(=O)(=O)N2CCC(c3nc(-c4ccncc4)no3)CC2)c1 | -15 | 1 | 61* | 16 | 0
CCN(CC(=O)NC(C)(C)C)C(=O)COc1c(Cl)cc(Cl)c2ccc(C)nc12 | 14 | -7 | 41 | -81* | 0
CCOC(=O)C1=C(c2ccccc2)NC(SCC(=O)Nc2cccc(C)c2)=C(C#N)C1c1ccco1 (stereo not drawn) | -1 | 5 | 29 | 39 | 0
